Results from different studies.
Compare with care: the assays were run in different laboratories.
EIF2AK4 S808G C-terminal kinase domain: eIF-2-alpha kinase GCN2, C-terminal kinase domain (EIF2AK4, Homo sapiens, UniProt Q9P2K8, S808G)
EIF2AK4: eIF-2-alpha kinase GCN2 (EIF2AK4, Homo sapiens, UniProt Q9P2K8)
EIF2AK4 S808G: eIF-2-alpha kinase GCN2 (EIF2AK4, Homo sapiens, UniProt Q9P2K8, S808G)

Structure (SMILES) | target | assay | test system | setting | quantity | value
COc1ccc2cc(OCC3(C(=O)O)CN(C(=O)c4ccc(F)cc4)C3)ccc2c1 | EIF2AK4 S808G C-terminal kinase domain | cell-free assay, competition with immobilised ligand |  | 1 µM | remaining binding | 100%
Nc1ncnc2occ(-c3ccc(NC(=O)Nc4cc(C(F)(F)F)ccc4F)cc3)c12 | EIF2AK4 S808G C-terminal kinase domain | cell-free assay, inhibitor |  | 20 µM | remaining signal | 3.6%
Cc1ccc(NC(=O)c2ccc(C)c(C(F)(F)F)c2)cc1C#Cc1nn(C2CCC(O)CC2)c2ncnc(N)c12 (stereo not shown) | EIF2AK4 | cell-free assay |  | 10 µM | remaining signal | 50%
CNc1cc(Oc2cc(C(=O)Nc3cc(N4CCN(C)CC4)cc(C(F)(F)F)c3)ccc2C)ncn1 | EIF2AK4 | target engagement in cells, inhibitor, chemoproteomics | Huh-7 | 1 µM | inhibition | 37%
Cc1cnc(NC2CCOCC2)nc1-n1cnc(C(=O)NC(CN)c2cc(F)cc(Cl)c2)c1 (stereo not shown) | EIF2AK4 | enzyme activity, inhibitor, radiometric |  | 1 µM | remaining activity | 82%
COc1cc(Cl)c(C(=O)N[C@@H](CN[C@H]2CC[C@@H](N)CC2)Cc2ccc(C#N)cc2)cc1-c1ccc(CN[C@H](C)c2ccc(C)cc2)o1 | EIF2AK4 | enzyme activity, inhibitor |  | 1 µM | remaining activity | 102%
CN1CC(Oc2cnc(C#N)cc2-c2ccn3nc(NC(=O)C4CC4)cc3c2)C1 | EIF2AK4 | enzyme activity, inhibitor |  | 1 µM | inhibition | 15%
Cc1ccc(C(=O)Nc2ccc(CN3CCN(C)CC3)c(C(F)(F)F)c2)cc1C#Cc1cnc2cccnn12 | EIF2AK4 S808G | enzyme activity, inhibitor |  | 23.5 nM | remaining activity | 85%
CC(=O)Nc1c(C(C)=O)c(=O)n(C)c2nc(-c3ccc(Cl)cc3Cl)c(-c3ccc(Cl)cc3)cc12 | EIF2AK4 S808G | binding, competition with immobilised ligand |  | 1 µM | remaining binding | 48%
Cc1cc(NC(=O)c2cccc3cc(-c4cccc5[nH]nc(N)c45)ccc23)ccc1F | EIF2AK4 | enzyme activity, inhibitor |  | 0.1 µM | activity vs control | 92%
